Screening results (PubChem)
This is a sample that favours compounds with a hit; in the whole collection about 2.9% have one here.
HSP90 inh: inhibitors of HSP90 luciferase refolding in rabbit reticulocyte lysate; AID 1789; actives 0.91% (n = 290,000); luciferase refolding luminescence, 3 h; inhibition, % at 5.6 µM;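 active = inhibition above the screen-wide mean plus 3 SD, computed separately per campaign, cut at about 16% in these data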;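 also: inhibitors lower the luminescence because luciferase stays unfolded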
SENP8 block-1: inhibitors of human SENP8 protease | Q96LD8 | purified SENP8, Z-RLRGG-aminoluciferin cleavage, luminescence | inhibition, % at 10 µM | actives 1.2% (n = 330,000); in the data active = inhibition above about 50%
Target sequence (Q96LD8 whole entry, looked up): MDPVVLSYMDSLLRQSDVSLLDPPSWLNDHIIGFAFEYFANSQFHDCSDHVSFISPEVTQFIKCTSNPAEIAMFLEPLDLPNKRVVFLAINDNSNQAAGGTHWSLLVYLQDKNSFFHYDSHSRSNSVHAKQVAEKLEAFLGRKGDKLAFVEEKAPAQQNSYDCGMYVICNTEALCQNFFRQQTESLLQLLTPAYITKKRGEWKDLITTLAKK
SENP7 inh: SENP7 protease inhibition; AID 434973; Q9BQF6; recombinant SENP7, Z-RLRGG-aminoluciferin luminescence, 40 min; actives 1.5% (n = 330,000); inhibition, % at 5 µM;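 active = inhibition above about 50% at the single test dose, limit read from the data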
SENP8 block-2: blocks human SENP8 cleavage of Nedd8 substrate | Q96LD8 | recombinant SENP8, Nedd8 substrate fluorescence | inhibition, % at 20 µM | actives 0.64% (n = 360,000); in the data active = inhibition mostly above about 40%, no sharp cut-off; inactive = mostly below about 27%
SENP6 inh: blocks the human protease SENP6. Q9GZR1. Recombinant SENP6 catalytic domain, aminoluciferin luminescence. inhibition, % at 10 µM. actives 1.8% (n = 330,000). AID 2599;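 active = inhibition above about 50% at the single tested dose, limit read from the data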
SENP1 FRET inh: SENP1 (human) catalytic domain inhibition | Q9P0U3 | recombinant SENP1 catalytic domain, CyPet-SUMO1-YPet FRET cleavage | inhibition, % at 10 µM | actives 0.21% (n = 360,000) | AID 624204;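 active = inhibition at least 30% at 10 µM, raw YFP signal under a set limit, fluorescence ratio 0.5 to 1.5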
Target sequence (Q9P0U3 419-644 limits assumed): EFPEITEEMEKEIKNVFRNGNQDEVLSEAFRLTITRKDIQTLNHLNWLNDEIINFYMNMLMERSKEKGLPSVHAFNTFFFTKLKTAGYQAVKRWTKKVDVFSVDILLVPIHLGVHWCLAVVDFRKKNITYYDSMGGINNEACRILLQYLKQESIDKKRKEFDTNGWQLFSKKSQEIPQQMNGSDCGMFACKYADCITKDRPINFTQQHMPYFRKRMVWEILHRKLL
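Test system: hSENP1 catalytic domain, recombinant; Amount: 20 pM final SENP1 enzyme; Medium: Tris pH 8 buffer plus EDTA, NaCl, BME, BSA, NP40, catalase; Schedule: 50 min enzyme reaction, room temperature, light-protected; Technique: FRET fluorescence in CFP and YFP emission channels; Controls: no-enzyme wells low, DMSO-plus-enzyme wells high control.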
HSP90 inh confirm: HSP90 inhibition, confirmation assay; actives 64% (n = 2,300); rabbit reticulocyte lysate, luciferase refolding luminescence, 3 h; AID 1846; inhibition, % at 5.9 µM; shares compounds with HSP90 inh; in the data active = inhibition above about 18%
luciferase ctr: blocks native firefly luciferase in HSP90 counter-screen; shares compounds with HSP90 inh; inhibition, % at 5.9 µM; purified native firefly luciferase, luminescence; actives 48% (n = 2,300);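 active = inhibition above the mean inhibition of all tested sample wells plus 3 SD, cut at about 10% in these data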
A number is an active result; i = inactive; nt = no result shown.

SMILES	HSP90 inh	SENP8 block-1	SENP7 inh	SENP8 block-2	SENP6 inh	SENP1 FRET inh	HSP90 inh confirm	luciferase ctr
COCCn1c(C)cc(C(=O)COC(=O)c2ccc[nH]c2=O)c1C	31.0	i	i	i	i	i	45.3	53.9
Cc1cc([N+](=O)[O-])nn1CCCC(=O)Nc1cc(Cl)ccc1Cl	i	i	i	i	i	i	nt	nt
Cn1c(-c2ccccc2)cnc1SCC(=O)N1CCCCC1	33.3	i	i	i	i	i	63.7	55.6
Cc1ccc(Nc2nc(-c3sc(NC(=O)c4cccc(Cl)c4)nc3C)cs2)cc1	70.3	i	i	nt	i	nt	46.5	i
CCOc1ccc(-c2nc(CN(Cc3ccccc3)C[C@@H]3CCC(=O)N3)c(C)o2)cc1	23	i	i	i	i	i	41	i
Cc1ccc(NC(=O)CN2CCc3cc4c(cc3C2)OCCCO4)cc1C	i	i	i	i	i	i	nt	nt
O=C(O)/C=C/c1cnn(-c2ccccc2)c1	53	nt	nt	i	nt	i	59	38
Cc1c(/C(O)=C2/C(=O)C(=O)N(CCN3CCOCC3)C2c2ccccn2)cnn1-c1ccccc1 (stereo not given)	76	i	i	i	i	i	22	36
CC(=O)c1c(C)[nH]c(C(=O)OCCOc2ccccc2)c1C	34	i	i	i	i	i	55	57
Cc1oc(-c2ccc(-c3ccccc3)cc2)nc1CN1CCN(CC(=O)N(C)C)CC1	67.3	i	i	i	i	i	79.0	18.2
CCC1CCCCN1S(=O)(=O)c1ccc(-n2cnnn2)c(C)c1 (stereo not given)	i	i	i	i	i	i	nt	nt
CC(C)C(=O)N1CCN(c2ccccc2NC(=O)c2ccc(Br)o2)CC1	nt	i	i	i	i	i	nt	nt
O=C1N=C(N2CCCC2)S/C1=C\C=C\c1ccccc1	36	i	i	i	i	i	56	54
COc1ccccc1/C=C/C(=O)Nc1cccnc1Cl	i	i	i	i	i	i	nt	nt
O=c1c(-c2ccc(Br)cc2)coc2c(CN3CCOCC3)c(O)ccc12	i	i	i	i	i	i	nt	nt
CCc1nnc(N/N=C/c2ccccc2Cl)n1N	72	i	i	i	i	i	i	i
Cc1ccc(S(=O)(=O)Nc2cc(C)c(O)c(Sc3n[nH]c(C)n3)c2)cc1	i	i	i	i	i	i	nt	nt
CC(SCc1ccccc1)C(=O)Nc1ccccc1F (stereo not given)	i	i	i	i	i	i	nt	nt
CC(=O)c1ccc(N=Nc2c(C)[nH]n(-c3ccccc3)c2=O)cc1	35.4	i	i	47.6	i	i	59.5	i
Cc1c(-c2nc(-c3ccc(C(C)(C)C)cc3)no2)n(C)oc1=O	70	i	i	i	i	i	91	i
COC(=O)c1c(NC(=O)c2cccs2)sc2c1CCC(C)C2 (stereo not given)	i	i	i	i	i	i	nt	nt
CC1=C(Nc2ccc(C(=O)O)cc2)C(=O)c2ccccc2C1=O	i	i	i	i	i	i	nt	nt
O=C1/C(=C/c2ccccc2)CCc2ccc(Cl)nc21	nt	nt	nt	i	nt	i	nt	nt
CCOC(=O)N1CCN(CC(=O)Nc2nccs2)CC1	nt	nt	nt	i	nt	i	nt	nt
O=C(Nc1ccc2c(c1)OCCO2)C1CC1c1ccccc1 (stereo not given)	i	i	i	i	i	i	nt	nt
SMILES	HSP90 inh	SENP8 block-1	SENP7 inh	SENP8 block-2	SENP6 inh	SENP1 FRET inh	HSP90 inh confirm	luciferase ctr
O=C(O)C1CCCCC1C(=O)Nc1ccc2c(c1)OCCO2 (stereo not given)	29	i	i	i	i	i	i	i
O=C(Nc1ccccc1C(F)(F)F)c1cc(-c2ccccc2O)on1	21	i	i	i	i	i	i	i
CCS(=O)(=O)NCc1csc(-c2ccccc2)n1	i	i	i	i	i	i	nt	nt
CC(=O)NC1=C(Nc2ccc(N(C)C)cc2)C(=O)c2ccccc2C1=O	21	i	i	44	i	i	i	i
CCOC(=O)C1CCCN(C(=O)c2cc(Nc3ccc(OC)cc3OC)nc3ccccc23)C1 (stereo not given)	i	i	i	i	i	i	nt	nt
COc1ccc(/C=C/C(=O)NC(=S)NNC(=O)c2cc(OC)c(OC)c(OC)c2)cc1	25.6	i	i	i	i	i	60.7	26.9
O=C(Cc1coc2cc3c(cc12)CCC3)OCC(=O)N1CCCC1=O	27	i	i	i	i	i	i	i
O=C(Nc1ccc(N2CCOCC2)cc1N1CCOCC1)c1cccs1	i	i	i	i	i	i	nt	nt
